This is a sample that favours compounds with a hit; in the whole collection about 27% have one here.
HIV Rev-RRE inh = disrupts HIV-1 Rev binding to RRE RNA; Rev peptide-RRE RNA binding, FRET; inhibition, % at 8 µM; 97,000 compounds, 0.79% hits; AID 704;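 active means inhibition above the screen-wide mean plus 3 SD, cut at about 35% in these data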;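 further: 0% = median DMSO wells and 100% = median Neomycin B control wells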
Target sequence (P05866 whole entry, looked up): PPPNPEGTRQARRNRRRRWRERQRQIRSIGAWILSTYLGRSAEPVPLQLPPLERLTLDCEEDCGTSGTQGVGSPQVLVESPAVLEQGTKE
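System: Cy5-labelled duplex RRE RNA binding fluorescein-labelled HIV Rev peptide; Signal: fluorescein-to-Cy5 FRET, 480 nm excitation; Also added: labelled Rev peptide; Compound: one concentration, 8 µM nominal; Buffer or medium: HEPES pH 7.5 salt buffer with EDTA; Read-out: % inhibition of FRET ratio versus controls; Schedule: 5 min preincubation and 15 min binding, 25 °C.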
CYP2C9 inh = human CYP2C9 inhibition | P11712 | CYP2C9 Supersomes, luciferin-H conversion, luminescence | inhibition, % at 5 µM | 96,000 compounds, 20% hits;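 active means blocking of liver enzyme CYP2C9 beyond about 50% at 5 µM, limit read from the data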
CYP2C19 activ = cytochrome P450 2C19 (human) activation | P33261 | recombinant CYP2C19, luciferin-H EGE luminescence; stronger effect = higher value; 0 = fully inhibited enzyme, 1 = untreated enzyme | activation factor at 5 µM | 96,000 tested, under 10 active;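 active means activation factor of at least 2 at 5 µM in the primary screen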;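 further: 0 = wells with 2.5 mM tranylcypromine and 1 = vehicle-only wells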
Target sequence (P33261 whole entry, looked up): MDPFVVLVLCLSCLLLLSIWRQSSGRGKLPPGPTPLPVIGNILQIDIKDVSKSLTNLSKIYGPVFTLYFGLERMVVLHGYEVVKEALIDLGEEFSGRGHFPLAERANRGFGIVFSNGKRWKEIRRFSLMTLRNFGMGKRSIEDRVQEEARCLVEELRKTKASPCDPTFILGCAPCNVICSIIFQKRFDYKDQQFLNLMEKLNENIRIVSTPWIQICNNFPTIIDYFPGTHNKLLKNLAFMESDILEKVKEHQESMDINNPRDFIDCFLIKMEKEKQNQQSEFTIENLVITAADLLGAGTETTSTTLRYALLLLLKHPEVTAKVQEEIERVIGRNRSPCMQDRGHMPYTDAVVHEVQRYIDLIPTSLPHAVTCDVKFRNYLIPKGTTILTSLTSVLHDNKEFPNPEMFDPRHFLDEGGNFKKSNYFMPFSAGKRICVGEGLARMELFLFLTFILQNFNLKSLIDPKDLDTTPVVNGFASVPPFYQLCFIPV
CYP2C19 inh = inhibitors of human CYP2C19 | inhibition, % at 5 µM | CYP2C19 Supersomes, luciferin-H EGE luminescence, 30 min | 96,000 compounds, 21% hits | AID 778 | P33261;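 active means CYP2C19 inhibition above a set limit at 5 µM in the primary screen, cut at about 50% in these data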;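 further: plate controls were negative control wells for no effect and 2.5 mM tranylcypromine positive control for full effect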
Cav32 inh = blocks human Cav3.2 T-type calcium channel; Cav3.2-expressing cells, Fluo-4 calcium fluorescence FDSS; stronger effect = lower value; B-score at 10 µM; 100,000 compounds, 4% hits; AID 449739;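 active means single-dose well whose peak fluorescence ratio is a statistical outlier from its plate by either plate-standardised score or position-corrected B-score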
CYP2C9 act = CYP2C9 (human) activation; P11712; recombinant CYP2C9, luciferin-H conversion, luminescence; stronger effect = higher value; factor 1 = untreated enzyme, 0 = blocked; activation factor at 5 µM; 96,000 compounds, 1.4% hits; AID 1024;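 active means activation factor of 2 or more for CYP2C9 at a 5 µM dose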;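 further: 0 = sulfaphenazole-blocked wells and 1 = vehicle-only wells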
The depositor's hits bear a star; nt = not tested or not shown; [ ] = remark or other dose.

SMILES	HIV Rev-RRE inh	CYP2C9 inh	CYP2C19 activ	CYP2C19 inh	Cav32 inh	CYP2C9 act
COc1cc([N+](=O)[O-])ccc1NC(=O)CCCOc1ccccc1	8.0	35.3	0.4	63.6*	nt	0.6
CC(=O)Oc1ccc2ccccc2c1C(NC(=O)Cc1ccccc1)c1ccccc1Cl (stereo not given)	2.3	48.1	0.4	63.1*	-2.2	0.5
COC(=O)c1ccccc1NC(=O)CSc1nnc(Cc2ccc(Cl)cc2)o1	9.4	82.0*	0.1	90.6*	nt	0.2
Cc1cc(C)c(C(=O)CSC2=NC(N)=C(C#N)C3(CCCCC3)C2C(N)=O)cc1C (stereo not given)	8.5	7.2	0.6	40.9	-1.4	0.9
C=C(C)CNC(=S)N/N=C(\C)c1ccc(-n2ccnc2)cc1	-2.6	99.5*	0	100.0*	-0.0733	0
O=C(CSc1nnnn1-c1ccc(Cl)cc1)N1CCc2ccccc2C1	8.5	37.0	0.3	74.1*	-0.485	0.6
CCOC(=O)Nc1ccc(=O)n(Cc2c(Cl)cccc2Cl)c1	0.4	52.9*	0.8	22.8	-0.00933	0.5
COc1ccc(C2CC(c3ccc(Cl)cc3)Nc3nc(NC(=O)c4ccco4)nn32)cc1 (stereo not given)	3.9	nt	nt	nt	-3.9*	nt
COCCn1c(SCC(=O)NC(=O)NC(C)(C)C)nc2ccccc21	4.8	26.8	0.4	56.7*	0.799	0.7
O=C(N[C@@H](Cc1ccccc1)C(=O)OCc1ccccc1)c1nc[nH]c1C(=O)NCc1ccccc1	nt	nt	nt	nt	0.036	nt
CCCN1CCC(=O)N([C@H](CSc2ccc(Br)cc2)Cc2ccccc2)CC1	nt	nt	nt	nt	-1.89	nt
CCc1ccc(CNC(=O)C(=O)NCCc2ccc(OC)c(OC)c2)cc1	-4.6	nt	nt	nt	-5.31*	nt
CC(C)COc1ccc(-c2nn(-c3ccccc3)cc2C(=O)Nc2nccs2)cc1	10.8	37.0	0.8	15.8	-0.701	0.6
Cc1ccc(-c2cnc(SCC(=O)N3CCCc4ccccc43)n2C)cc1	2.1	22.9	0.7	33.2	-3.53	0.8
c1ccc(Oc2cccc(OCCCCSc3ncccn3)c2)cc1	21.5	51.2*	0.6	38.3	-1.69	0.5
O=C(O)c1cccnc1SC1CC(=O)N(Cc2ccccc2)C1=O (stereo not given)	5.1	4.2	1.1	-13.1	0.185	1
Cc1ccc(CNC(=O)CSc2nc3ccccc3c(=O)n2CCCO)cc1	-1.4	87.3*	0.4	62.3*	0.339	0.1
Cc1ccc(-n2c(Cn3nc(C(F)(F)F)cc3C)n[nH]c2=S)cc1	4.2	-9.6	0.9	7.7	0.592	1.1
O=C(Nc1cccc(C(F)(F)F)c1)c1cccnc1N1CCN(c2ccccc2)CC1	17.7	49.4	0.4	57.5*	-2.7	0.5
C=CCn1c(SCC(=O)c2ccc(CNC(C)=O)o2)nc2scc(C3CC3)c2c1=O	6.4	72.8*	0.4	57.3*	0.684	0.3
CCc1cccc(C)c1N(C(=O)Cn1c(COC)nc2ccccc21)C(C)COC (stereo not given)	5.0	36.3	0.8	21.9	-0.502	0.6
CC(NC(=O)CC(O)(C(F)(F)F)C(F)(F)F)c1ccccc1 (stereo not given)	2.0	57.1*	0.2	77.6*	0.0826	0.4
C=CCc1ccc(OCC(O)CN2CCCCC2C)c(OC)c1 (stereo not given)	9.4	-10.0	0.8	16.2	0.953	1.1
CN1C(=O)c2ccccc2Sc2ccc(NC(=O)N3CCCC3)cc21	2.6	26.9	0.9	9.5	-0.0223	0.7
C=CCN(C(=O)CCC(=O)Nc1cc(C)on1)C(C(=O)NC1CCCC1)c1cccnc1 (stereo not given)	-3.0	67.8*	0.6	44.8	-0.824	0.3
SMILES	HIV Rev-RRE inh	CYP2C9 inh	CYP2C19 activ	CYP2C19 inh	Cav32 inh	CYP2C9 act
CCc1nc2c(sc3nc(N4CCOCC4)c4c(c32)CC(C)(C)OC4)c(=O)o1	nt	60.9*	1	-1.4	nt	0.4
O=C(Oc1cc(-c2ccccc2)no1)c1ccc(Cl)cc1	12.3	4.7	1.1	-8.8	-0.325	1
O=C(NCCC1=CCCCC1)NC1CCCCC1	0.8	nt	nt	nt	-1.47	nt
CCOC(=O)c1cnc(SC)nc1Oc1cccc(NC(=O)c2cccc(Cl)c2Cl)c1	8.5	74.5*	0.9	13.6	-2.7	0.3
Cc1ccccc1Cn1nc(C)c(NC(=O)c2sc3ccccc3c2Cl)c1C	0.5	16.5	0.8	19.0	-6.84*	0.8
Cc1ccccc1-n1c(SCC(=O)c2cc(C)n(C)c2C)nnc1-c1ccncc1	2.5	92.1*	0	99.4*	1.55	0.1
CC(C)(C)C(=O)NCCN1CCN(C(=O)C(C)(C)C)CC1	2.3	nt	nt	nt	0.577	nt
CCN(CC)S(=O)(=O)c1cc([N+](=O)[O-])ccc1NNC(=O)Nc1ccccc1OC	8.5	63.0*	0.5	50.8*	-9.06*	0.4
Cc1ccc(CNC(=O)CSc2nc3ccccc3c3nc(C)nn23)cc1	-4.3	-97.6	0.8	23.1	0.00887	2*
O=C(Nc1ccn(Cc2c(F)c(F)c(F)c(F)c2F)n1)c1cccc(Cn2cc([N+](=O)[O-])cn2)c1	6.4	26.9	0.7	30.1	0.049	0.7
CCc1c(C#N)c(N)nc(SCC(=O)OCc2ccccc2)c1C#N	17.0	7.3	0.9	6.1	0.237	0.9
Nn1c(SCC(=O)Nc2ccc(F)c(F)c2)nnc1C1CCCCC1	5.2	29.8	0.8	23.4	0.0375	0.7
CC(C)(C)c1csc(N(CCC#N)CCC#N)n1	5.8	56.1*	0.5	54.1*	0.797	0.4
COCCn1nnnc1C(c1ccc(OC)cc1)N1CCN(c2ccccc2F)CC1 (stereo not given)	10.0	nt	nt	nt	-1.07	nt
CCOC(=O)C1CCN(c2cc(=O)n(Cc3ccc(F)cc3)c(=O)[nH]2)CC1	nt	25.6	1.1	-5.4	-1.86	0.7
O=C(c1ccc([N+](=O)[O-])cc1)N(Cc1ccc(Br)cc1)N1C(=O)CCCC1=O	11.3	26.9	0.3	72.6*	-0.723	0.7
CCN(CC)c1cc(CS(=O)c2ccccc2)nc(-c2ccccc2)n1 (stereo not given)	8.1	nt	nt	nt	-1.8	nt
CC(=O)NC12CC3CC(C1)CC(C(=O)Nc1nccs1)(C3)C2	4.3	55.7*	0.2	84.7*	nt	0.4
Cc1nn(Cc2cccc(C(=O)N3N=C(C(F)F)CC3(O)C(F)F)c2)c(C)c1[N+](=O)[O-] (stereo not given)	8.5	85.3*	0.2	78.0*	-2.24	0.1
Nc1c(C(=O)NCc2ccc3c(c2)OCO3)c2nc3ccccc3nc2n1CCCN1CCOCC1	4.0	44.4	0.3	69.4*	-0.853	0.6
NC(=O)c1sc2nc3c(c(-c4ccc(Cl)cc4)c2c1N)CCCC3	10.4	16.9	1	-2.8	0.4	0.8

Assay outcomes (PubChem BioAssay)
